# Source: ChEMBL document CHEMBL1131570, “2,5-bis[4-(N-alkylamidino)phenyl]furans as anti-Pneumocystis carinii agents” (J Med Chem, 1998)
# Tests used:
# [1] = Toxicity at a dose of 10.4 umol/kg/day against Pneumocystis carinii in rats; conditions: rat, in vivo
# [2] = system: Rattus norvegicus; assay: The cysts/g of lung (% of control ) is calculated at a dose of 10.4 umol/kg/day against Pneumocystis carinii in rats; format: functional
# Procedure, shortened: (§1)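 Rat *P. carinii* pneumonia model: furan dications given intravenously; lung cysts counted per g of lung tissue and expressed relative to pooled saline-treated control rats.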
# [3] = Toxicity at a dose of 0.5 umol/kg/day against Pneumocystis carinii in rats; conditions: rat, in vivo
# [4] = system: Rattus norvegicus; assay: The cysts/g of lung (% of control ) is calculated at a dose of 10.8 umol/kg/day against Pneumocystis carinii in rats; format: functional; procedure, shortened: as §1
# [5] = system: Rattus norvegicus; assay: The cysts/g of lung (% of control ) is calculated at a dose of 0.5 umol/kg/day against Pneumocystis carinii in rats; format: functional; procedure, shortened: as §1
# [6] = Toxicity at a dose of 10.8 umol/kg/day against Pneumocystis carinii in rats; conditions: rat, in vivo
# [7] = system: Rattus norvegicus; assay: The cysts/g of lung (% of control ) is calculated at a dose of 9.1 umol/kg/day against Pneumocystis carinii in rats; format: functional; procedure, shortened: as §1
# [8] = Toxicity at a dose of 9.1 umol/kg/day against Pneumocystis carinii in rats; conditions: rat, in vivo
# [9] = Toxicity at a dose of 0.9 umol/kg/day against Pneumocystis carinii in rats; conditions: rat, in vivo
# [10] = system: Rattus norvegicus; assay: The cysts/g of lung (% of control ) is calculated at a dose of 0.9 umol/kg/day against Pneumocystis carinii in rats; format: functional; procedure, shortened: as §1
# [11] = Toxicity at a dose of 10 umol/kg/day against Pneumocystis carinii in rats; conditions: rat, in vivo
# [12] = system: Rattus norvegicus; assay: The cysts/g of lung (% of control ) is calculated at a dose of 10 umol/kg/day against Pneumocystis carinii in rats; format: functional; procedure, shortened: as §1
# [13] = Toxicity at a dose of 0.2 umol/kg/day against Pneumocystis carinii in rats; conditions: rat, in vivo
# [14] = system: Rattus norvegicus; assay: The cysts/g of lung (% of control ) is calculated at a dose of 0.2 umol/kg/day against Pneumocystis carinii in rats; format: functional; procedure, shortened: as §1
# [15] = system: Rattus norvegicus; assay: The cysts/g of lung (% of control ) is calculated at a dose of 10.6 umol/kg/day against Pneumocystis carinii in rats; format: functional; procedure, shortened: as §1
# [16] = Toxicity at a dose of 10.6 umol/kg/day against Pneumocystis carinii in rats; conditions: rat, in vivo
# [17] = Toxicity at a dose of 2.2 umol/kg /day against Pneumocystis carinii in rats; conditions: rat, in vivo
# [18] = Toxicity at a dose of 1.1 umol/kg / day against Pneumocystis carinii in rats; conditions: rat, in vivo
# [19] = system: Rattus norvegicus; assay: The cysts/g of lung (% of control ) is calculated at a dose of 2.2 umol/kg/day against Pneumocystis carinii in rats; format: functional; procedure, shortened: as §1
# [20] = system: Rattus norvegicus; assay: The cysts/g of lung (% of control ) is calculated at a dose of 1.1 umol/kg/day against Pneumocystis carinii in rats; format: functional; procedure, shortened: as §1
# [21] = system: Rattus norvegicus; assay: The cysts/g of lung (% of control ) is calculated at a dose of 0.2 umol/kg /day against Pneumocystis carinii in rats; format: functional; procedure, shortened: as §1
# [22] = system: Rattus norvegicus; assay: The cysts/g of lung (% of control ) is calculated at a dose of 1.9 umol/kg day against Pneumocystis carinii in rats; format: functional; procedure, shortened: as §1
# [23] = Toxicity at a dose of 0.9 umol/kg day against Pneumocystis carinii in rats; conditions: rat, in vivo
# [24] = Toxicity at a dose of 1.9 umol/kg day against Pneumocystis carinii in rats; conditions: rat, in vivo
# [25] = system: Rattus norvegicus; assay: The cysts/g of lung (% of control ) is calculated at a dose of 0.9 umol/kg day against Pneumocystis carinii in rats; format: functional; procedure, shortened: as §1
# [26] = system: Rattus norvegicus; assay: The cysts/g of lung (% of control ) is calculated at a dose of 0.2 umol/kg day against Pneumocystis carinii in rats; format: functional; procedure, shortened: as §1
# [27] = Toxicity at a dose of 0.2 umol/kg day against Pneumocystis carinii in rats; conditions: rat, in vivo
# [28] = system: Rattus norvegicus; assay: The cysts/g of lung (% of control ) is calculated at a dose of 9.4 umol/kg day against Pneumocystis carinii in rats; format: functional; procedure, shortened: as §1
# [29] = system: Rattus norvegicus; assay: The cysts/g of lung (% of control ) is calculated at a dose of 4.8 umol/kg/day against Pneumocystis carinii in rats; format: functional; procedure, shortened: as §1
# [30] = Toxicity at 10.4 a dose of umol/kg/day against Pneumocystis carinii in rats; conditions: rat, in vivo
# [31] = system: Rattus norvegicus; assay: The cysts/g of lung (% of control ) is calculated at a dose of 9.9 umol/kg/day against Pneumocystis carinii in rats; format: functional; procedure, shortened: as §1
# [32] = system: Rattus norvegicus; assay: The cysts/g of lung (% of control ) is calculated at a dose of 1.0 umol/kg/day against Pneumocystis carinii in rats; format: functional; procedure, shortened: as §1
# [33] = Toxicity at a dose of 1.0 umol/kg/day against Pneumocystis carinii in rats; conditions: rat, in vivo
# [34] = Toxicity at a dose of 9.7 umol/kg/day against Pneumocystis carinii in rats;; conditions: rat, in vivo
# [35] = system: Rattus norvegicus; assay: The cysts/g of lung (% of control ) is calculated at a dose of 9.7 umol/kg/day against Pneumocystis carinii in rats; format: functional; procedure, shortened: as §1
# [36] = Toxicity at a dose of 0.03 umol/kg/day against Pneumocystis carinii in rats; conditions: rat, in vivo
# [37] = system: Rattus norvegicus; assay: The cysts/g of lung (% of control ) is calculated at a dose of 0.3 umol/kg /day against Pneumocystis carinii in rats; format: functional
# Procedure, shortened: (§2)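 P. carinii-infected rats dosed intravenously with the furan dication. Cysts were counted per g of lung tissue and expressed as % of the mean count of pooled saline-treated controls (n = 142).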
# [38] = system: Rattus norvegicus; assay: The cysts/g of lung (% of control ) is calculated at a dose of 2.7 umol/kg/day against Pneumocystis carinii in rats; format: functional; procedure, shortened: as §2
# [39] = Toxicity at a dose of 2.7 umol/kg/day against Pneumocystis carinii in rats; conditions: rat, in vivo
# [40] = system: Rattus norvegicus; assay: The cysts/g of lung (% of control ) is calculated at a dose of 0.03 umol/kg /day against Pneumocystis carinii in rats; format: functional; procedure, shortened: as §2
# [41] = Toxicity at a dose of 0.3 umol/kg/day against Pneumocystis carinii in rats; conditions: rat, in vivo
# [42] = system: Rattus norvegicus; assay: The cysts/g of lung (% of control ) is calculated at a dose of 22.0 umol/kg/day against Pneumocystis carinii in rats; format: functional; procedure, shortened: as §1
# [43] = Toxicity at a dose of 22.0 umol/kg/day against Pneumocystis carinii in rats;; conditions: rat, in vivo
# [44] = system: Rattus norvegicus; assay: The cysts/g of lung (% of control ) is calculated at a dose of 13.3 umol/kg/day against Pneumocystis carinii in rats; format: functional; procedure, shortened: as §1
# [45] = Toxicity at a dose of 13.3 umol/kg/day against Pneumocystis carinii in rats; conditions: rat, in vivo
compound,measurement,setting,value
N=C(NCCO)c1ccc(-c2ccc(-c3ccc(C(=N)NCCO)cc3)o2)cc1,Toxicity,[1],0
same,Control,[2],0.6%
N=C(NCC1CC1)c1ccc(-c2ccc(-c3ccc(C(=N)NCC4CC4)cc3)o2)cc1,Toxicity,[3],0
same,Control,[4],0.24%
same,Control,[5],3.25%
same,Toxicity,[6],0
N=C(NC1CCCCC1)c1ccc(-c2ccc(-c3ccc(C(=N)NC4CCCCC4)cc3)o2)cc1,Control,[7],0.02%
same,Toxicity,[8],0
same,Toxicity,[9],0
same,Control,[10],26.28%
CC(C)CNC(=N)c1ccc(-c2ccc(-c3ccc(C(=N)NCC(C)C)cc3)o2)cc1,Toxicity,[11],0
same,Control,[12],2.2%
CCCNC(=N)c1ccc(-c2ccc(-c3ccc(C(=N)NCCC)cc3)o2)cc1,Toxicity,[13],0
same,Control,[14],107.83%
same,Control,[15],0.08%
same,Toxicity,[16],0
N=C(NCC1CCCCC1)c1ccc(-c2ccc(-c3ccc(C(=N)NCC4CCCCC4)cc3)o2)cc1,Control,[15],43.9%
same,Toxicity,[16],0
CC(C)NC(=N)c1ccc(-c2ccc(-c3ccc(C(=N)NC(C)C)cc3)o2)cc1,Toxicity,[13],0
same,Toxicity,[17],0
same,Control,[4],0.2%
same,Toxicity,[18],0
same,Control,[19],8.41%
same,Control,[20],11.73%
same,Control,[21],169%
same,Toxicity,[6],0
N=C(NC1CCCC1)c1ccc(-c2ccc(-c3ccc(C(=N)NC4CCCC4)cc3)o2)cc1,Control,[22],0.08%
same,Toxicity,[23],0
same,Toxicity,[24],0
same,Control,[25],0.11%
same,Control,[26],93.5%
same,Toxicity,[27],0
same,Control,[28],0.03%
CCC(CC)NC(=N)c1ccc(-c2ccc(-c3ccc(C(=N)NC(CC)CC)cc3)o2)cc1,Control,[29],24.43%
CC/N=C(\N)c1ccc(-c2ccc(-c3ccc(/C(N)=N/CC)cc3)o2)cc1,Control,[2],0.05%
same,Toxicity,[30],0
N=C(NC1CCC1)c1ccc(-c2ccc(-c3ccc(C(=N)NC4CCC4)cc3)o2)cc1,Control,[31],0.05%
same,Control,[32],0.67%
same,Toxicity,[33],0
CC(C)CC/N=C(\N)c1ccc(-c2ccc(-c3ccc(/C(N)=N/CCC(C)C)cc3)o2)cc1,Toxicity,[34],0
same,Control,[35],2.38%
N=C(NC1CC1)c1ccc(-c2ccc(-c3ccc(C(=N)NC4CC4)cc3)o2)cc1,Toxicity,[13],0
same,Control,[14],129%
same,Control,[4],0.03%
C/N=C(\N)c1ccc(-c2ccc(-c3ccc(/C(N)=N/C)cc3)o2)cc1,Toxicity,[13],0
same,Control,[14],85.37%
same,Control,[15],0.16%
N=C(N)c1ccc(-c2ccc(-c3ccc(C(=N)N)cc3)o2)cc1 [FURAMIDINE],Toxicity,[36],0
same,Control,[37],5.38%
same,Control,[38],5.65%
same,Toxicity,[39],0
same,Control,[40],21.97%
same,Toxicity,[41],0
N=C(N)c1ccc(OCCCCCOc2ccc(C(=N)N)cc2)cc1 [PENTAMIDINE],Control,[42],1.46%
same,Toxicity,[43],Local toxicity
same,Control,[44],0.61%
same,Toxicity,[45],0
